Bioassay records as filed in PubChem BioAssay.
This is a sample that favours compounds with a hit; in the whole collection about 2.9% have one here.
RanGTP-Impb inh: inhibitors of RanGTP-importin-beta interaction, primary screen, biochemical, FRET, CFP-Ran, YFP-importin-beta, homogeneous | inhibition, % (no concentration beside the values) | cell-free CFP-Ran/YFP-importin-beta FRET ratio | hit rate 1.1% among 300,000;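 active = more than half of the replicate wells show a fall in the fluorescence ratio signal beyond about 16%, limit read from the data, passing the limit was not always enough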;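 note: 0% = DMSO wells and 100% = Ran loaded with GDP instead of GTP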
proKLK7 act: proKLK7 (human) activation, primary screen | P49862 | purified proKLK7, EDANS-DABCYL substrate fluorescence; 100% is mature enzyme control, 0% vehicle | activation, % at 7 µM | hit rate 0.9% among 370,000 | AID 652039;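 active = activation above the mean of all tested compounds plus 3 SD, computed per campaign excluding outliers beyond control limits, cut at about 13% in these data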
AI-2 QS modul: modulators of Vibrio harveyi AI-2 quorum sensing system; Vibrio harveyi JMH597 AI-2 luminescence/OD600 ratio, 9 h; hits give low values; strain lacks LuxN and CqsS sensors; 0 = neutral-control median; activity change, % at 7.5 µM; hit rate 0.4% among 300,000; AID 2094; in the data active = activity change below about -75%, passing the limit was not always enough;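 note: luminescence divided by OD600 gain over 9 h not by final OD600 alone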
Wee1 degr inh: blocks degradation of human Wee1 kinase | P30291 | HeLa Luc-Wee1K328M stability, luciferase luminescence; 100% = proteasome inhibitor MG132 effect | reporter increase, % at 5 µM | hit rate 1.2% among 220,000;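 active = activation above the mean of all tested compounds plus 3 SD, set per screening run, cut at about 8.8% in these data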;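 note: cells exposed to compound for 20 h before luminescence read; 0% = DMSO alone and 100% = MG132 at 30 µM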
Runt-CBFb FRET: Runt domain-CBFb interaction inhibition | inhibition, % at 20 µM | Cerulean-Runt/Venus-CBFb FRET ratio 530/480, 1 h | AID 1496 | Q01196+Q13951 | hit rate 0.46% among 220,000;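 active = inhibition over about 50% at 20 µM in the single-dose screen, limit read from the data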;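 note: 0% = DMSO wells and 100% = excess unlabeled CBFb competitor control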
Target sequence (Q01196 whole entry, looked up, the tested form may be a part): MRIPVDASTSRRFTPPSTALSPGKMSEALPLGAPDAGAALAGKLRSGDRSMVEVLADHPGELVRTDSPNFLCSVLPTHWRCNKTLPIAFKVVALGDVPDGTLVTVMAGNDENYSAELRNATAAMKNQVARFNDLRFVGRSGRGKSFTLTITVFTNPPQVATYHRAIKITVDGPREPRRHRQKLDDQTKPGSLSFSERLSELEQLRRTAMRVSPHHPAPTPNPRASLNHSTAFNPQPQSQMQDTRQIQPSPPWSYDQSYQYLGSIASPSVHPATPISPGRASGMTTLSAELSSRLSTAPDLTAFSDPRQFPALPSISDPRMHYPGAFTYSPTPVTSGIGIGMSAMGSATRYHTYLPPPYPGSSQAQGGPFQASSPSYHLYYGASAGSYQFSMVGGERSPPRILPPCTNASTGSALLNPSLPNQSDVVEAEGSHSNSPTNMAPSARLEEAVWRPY
Target sequence (Q13951 whole entry, looked up, the tested form may be a part): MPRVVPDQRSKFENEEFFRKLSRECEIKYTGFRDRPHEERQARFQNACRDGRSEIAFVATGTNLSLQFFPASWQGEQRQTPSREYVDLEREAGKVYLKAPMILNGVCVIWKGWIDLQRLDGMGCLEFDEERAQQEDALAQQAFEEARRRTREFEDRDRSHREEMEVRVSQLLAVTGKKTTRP
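Assay system: Cerulean-Runt domain / Medium: Tris 50 mM pH 7.5, KCl, K2SO4, 0.01% BSA / Timing: protein complex preformed 1 h, compound exposure 1 h, room temperature, dark / Measured by: FRET, excitation 422 nm, emission at 530 and 480 nm / Evaluation: loss of energy transfer signal / Control set: 5 µM unlabeled CBFb as full-inhibition high control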
Runt-SMMHC FRET: inhibitors of human RUNX1 Runt domain binding to CBFb-SMMHC; Cerulean-Runt/Venus-CBFb-SMMHC FRET ratio 530/480, 1 h; inhibition, % at 20 µM; hit rate 0.74% among 220,000; AID 1434;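 active = mean inhibition across duplicate retests at 20 µM reaching about 50%, limit read from the data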;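 note: 0% = DMSO wells and 100% = wells with excess untagged CBFb-SMMHC; inhibitors lower the FRET ratio by blocking Runt binding to CBFb-SMMHC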
* hit, by the source's call; u = inconclusive; x = no result given; ! = repeats disagree.

SMILES | RanGTP-Impb inh | proKLK7 act | AI-2 QS modul | Wee1 degr inh | Runt-CBFb FRET | Runt-SMMHC FRET
COc1cc(/C=C\C(=O)NCc2ccc3c(c2)cc(C)n3C)cc(OC)c1OC | u | 0.4 | 13.2 | 15.4* | -2.5 | -3.1
Nc1c(-c2ccccc2)c(CN2CCOCC2)nn1-c1ccc(C(=O)O)cc1 | 31.9* | 0.2 | 30.5 | -0.9 | -0.6 | 0.8
Cn1c(=O)n(Cc2ccccc2F)c2ccccc21 | 40.4* | -0.2 | 11.9 | 1.4 | 1.8 | -1.2
C=CCn1c(SCC(N)=O)nnc1-c1cccc(Br)c1 | 3.0 | -0.7 | 27.8 | -3.6 | -0.3 | 3.6
CC1(C)CN(c2cccc(Br)c2)C1=O | 1.5 | -0.3 | 21.0 | -1.4 | 1.0 | -2.9
O=C(Nc1ccc2nc(-c3ccco3)c(-c3ccco3)nc2c1)N1CCN(c2ccccn2)CC1 | 33.2* | -0.5 | 27.1 | 1.5 | -29.9 | -93.0
CCOC(=O)c1ccc(NC(=O)Cn2nc(C)c3ccccc3c2=O)cc1 | 0.3 | -0.5 | -96.7* | x | x | x
Cc1nn(C)c(Oc2cccc(Cl)c2)c1C(=O)Nc1ccc(F)cc1F | -0.2 | 0.6 | 12.5 | 1.8 | -0.4 | 2.1
CCCC(=O)N1CCN(c2nnc(-c3ccccc3)c3ccccc23)CC1 | -1.6 | -0.2 | -3.8 | x | x | x
CCOC(=O)C1CCN(S(=O)(=O)c2cccc(-c3cn4cc(C)ccc4n3)c2)CC1 | 0.6 | -1.8 | 26.1 | -0.1 | 0.3 | 3.9
C=CCN1[C@@H](C)[C@H](c2ccccc2)Oc2cccc(NCCc3ccccc3)c2S1(=O)=O | x | -3.8 | x | x | x | x
COc1ccc(C2C(C#N)=C(N)N(c3ccccc3C#N)C3=C2C(=O)CCC3)cc1CN1CCCC1 (configuration not stated) | -1.7 | -0.4 | 6.6 | 1.8 | -1.1 | 2.3
O=C(/C=C/c1ccco1)c1ccccc1O | 2.4 | 8.3 | 2.2 | -2.4 | 8.2 | -1.1
CN1C2=C(C(=O)CC(C)(C)C2)C(c2cccs2)C2=C1CC(C)(C)CC2=O | 60.5* | 2.8 | 19.3 | x | x | x
Cc1nn(-c2ccccc2)c2c1C(O)CC(C)(C)C2 (configuration not stated) | 2.6 | -0.4 | 29.3 | x | x | x
Cn1c(/C=C/c2ccc([N+](=O)[O-])o2)nc2ccccc2c1=O | 2.5 | x | -229.3* | 0.0 | 0.7 | -10.3
Cc1ccc(C2=C/C(=C/c3cccnc3)C(=O)O2)c(C)c1 | 33.8* | 0.2 | 22.4 | -1.2 | 1.6 | -1.7
Cc1noc2c1C(c1ccc(N(C)C)cc1)C1=C(CC(C)(C)CC1=O)N2 (configuration not stated) | -2.5 | 0.5 | 12.3 | -1.1 | 2.3 | -8.4
O=C(N[C@H](C(=O)N1CCC[C@H]1C(=O)NCCc1ccccc1Cl)c1ccccc1)c1ccco1 | x | -0.3 | x | x | x | x
N#CC1=C(N)SC(N)=C(C#N)C1c1ccc([N+](=O)[O-])cc1 | -2.0 | -0.2 | 15.0 | 10.4* | 41.0 | 41.0
COC(=O)c1cc(NS(=O)(=O)c2ccc(C)c3ccccc23)ccc1N1CCOCC1 | -0.2 | 0.4 | 20.2 | 9.0* | 7.0 | -4.3
CCN1CCN(CCc2nc3cc([N+](=O)[O-])ccc3n2C)CC1 | 3.2 | -0.7 | 12.4 | 9.3* | -0.2 | 1.0
O=C1NC(=O)C(c2ccccc2)(C2CCCC2)N1 (configuration not stated) | x | -0.5 | x | x | x | x
CC(C)(C)c1ccc(S(=O)(=O)Nc2ccc(C(O)(C(F)(F)F)C(F)(F)F)cc2)cc1 | x | -0.2 | x | x | x | x
O=C(O)c1ccccc1SCc1csc(-c2ccccc2)n1 | 26.7* | 0.1 | 25.9 | x | x | x
COc1cc(/C=C2/CC/C(=C/c3ccc(O)c(OC)c3)C2=O)ccc1O | -60.1 | -0.3 | 1.2 | 10.0* | -10.8 | -139.6
O=C1CCN(C(=O)c2cccs2)c2ccccc21 | -2.9 | 0.1 | 28.8 | -2.2 | 0.3 | -5.0
